Assay results published in publication PMC6087491 (Bioorganic & medicinal chemistry, 2018).
Where two headings read alike, the source gives them in different places.

Legend:
[1] = test system: CAR cell line; assay: MTT antiproliferative assay against cisplatin-resistant oral squamous; format: cell-based, human
Summary of the method: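 Cells are a CAL27-derived line selected through 10 cycles of 10–80 μM cisplatin and maintained in DMEM/10% FBS with penicillin, streptomycin, 2 mM L-glutamine and 80 μM cisplatin. They were seeded at 2×10^4 cells/well and exposed to 0–100 μM test compound (0.5% DMSO vehicle) for 48 or 72 h. MTT (500 μg/ml) was added for 4 h at 37 °C, formazan was dissolved in DMSO, and A570 was read. Viability is expressed as % of control.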

[2] = test system: CAR xenograft; assay: In vivo antitumor activity in CAR xenograft nude mouse model; set-up: species or system BALB/c nude mice
Summary of the method: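 Male 4-week-old BALB/c nude mice; CAR cells (cisplatin-resistant CAL27, cultured with 80 μM cisplatin), 1×10^7/mouse in medium:Matrigel 1:1, injected s.c. into flank. At ~50 mm3 (day 22), randomised into four groups; test compound oral 25, 50 or 100 mg/kg once daily ×30 in 1,2-propanediol; controls vehicle only. Caliper tumor size ([…]); tumors excised, weighed day 31.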

[3] = Toxicity monitoring and blood biochemical analysis in CAR xenograft nude mice; format: in vivo, BALB/c nude mice
[4] = Preliminary pharmacokinetic study of compound 12 in rats; settings: single oral 100 mg/kg, PO-1 and PO-2 formulations, 0.5-24 h
[5] = read-out: IC50 (concentration for 50% antiproliferative effect), CAR cells, 48 h
[6] = read-out: IC50 (concentration for 50% antiproliferative effect), CAR cells, 72 h

Row | Molecule | IC50 [1, 5] [µM] | IC50 [1, 6] [µM] | also measured
1 | (E)-5-(4-((3-Hydroxy-2-(hydroxymethyl)-2-methylpropanoyl)oxy)styryl)-1,3-phenylene diacetate [Compound 22] | 103 ± 4.58 | 116 ± 3.96 | 
2 | (E)-4-(3,5-Dihydroxystyryl)phenyl 3-hydroxy-2-(hydroxymethyl)-2-methylpropanoate [Compound 20] | 52 ± 2.6 | 50.3 ± 1.98 | 
3 | COc1cc(/C=C/c2ccc(OC(=O)C(C)(CO)CO)cc2)cc(OC)c1 [Compound 12, 4-(3,5-Dimethoxystyryl)phenyl-3-hydroxy-2-(hydroxymethyl)-2-methylpropanoate] |  |  | inhibitory effects on CAR tumor size and weight ([2]; 25, 50 and 100 mg/kg PO once daily for 30 days): dose- and time-dependent inhibitory effects; antitumor activity ([2]; lowest oral dose 25 mg/kg/day): Obvious antitumor activity; changes in body weight, food consumption and behavior vs untreated control ([3]; 25, 50 and 100 mg/kg PO QD×30): no obvious changes; blood analysis, 12-fed groups vs control group ([3]; total protein, albumin, creatinine, BUN, uric acid, glucose, 25-100 mg/kg QD×30): no significant difference; blood concentration of compound 12 [4]: not detected
4 | (E)-4-(3-Acetoxy-5-((3-hydroxy-2-(hydroxymethyl)-2-methylpropanoyl)oxy) styryl)phenyl 3-hydroxy-2-(hydroxymethyl)-2-methylpropanoate [Compound 27] | 122 ± 2.69 | 119 ± 2.19 | 
5 | (E)-5-(4-((3-Hydroxy-2-(hydroxymethyl)-2-methylpropanoyl)oxy)styryl)-1,3-phenylene diacetate [Compound 23] | 54.9 ± 2.59 | 114 ± 3.25 | 
6 | N.N.[Cl][Pt][Cl] [Cisplatin, reference compound] | > 100 | > 100 | 
7 | (E)-4-(3-Hydroxy-5-((3-hydroxy-2-(hydroxymethyl)-2-methylpropanoyl)oxy) styryl)phenyl 3-hydroxy-2-(hydroxymethyl)-2-methylpropanoate [Compound 25] | 105 ± 1.98 | 113 ± 2.77 | 
8 | (E)-5-(4-Hydroxystyryl)-1,3-phenylene bis(3-hydroxy-2-(hydroxymethyl)-2-methylpropanoate) [Compound 24] | 90.4 ± 3.65 | 76.9 ± 3.22 | 
9 | (E)-4-(3-Acetoxy-5-methoxystyryl)phenyl 3-hydroxy-2-(hydroxymethyl)-2-methylpropanoate [Compound 18] | 169 ± 3.19 | 133 ± 2.45 | 
10 | 4-[(E)-2-(3,5-dimethoxyphenyl)ethenyl]phenol [Pterostilbene, reference compound] | 100 ± 4.78 | 98.3 ± 5.21 | 
